Measurements from PMC5516171 (Clinical Pharmacology in Drug Development, 2016).
“Also recorded” adds a separate entry of the source.

How the values were obtained:
[1] = system: human mast cell line HMC‐1; test: In vitro mast cell degranulation, human mast cell line HMC‐1; format: cell-based; conditions: HMC‐1 cells, 37°C, 30 minutes; up to 250 μg/mL ARC‐EX1 and ARC‐520 API
Outline: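 HMC‑1 human mast cells were cultured in Iscove's medium with 2% FBS. They were exposed to increasing concentrations, up to 250 μg/mL, of the excipient peptide, the siRNA drug substance, or both combined. The positive control was phorbol myristate acetate plus calcium ionophore A23187. Incubation was 37°C for 30 min. Supernatants were assayed for histamine and β‑hexosaminidase (degranulation) and for LDH (viability).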

[2] = system: rat peritoneal mast cells; test: In vitro mast cell degranulation, rat peritoneal mast cells; format: cell-based
Outline: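 Freshly isolated rat peritoneal mast cells were resuspended in RPMI 1640 with 1% FBS. They were given increasing concentrations of the excipient peptide (up to 250 μg/mL), the siRNA drug substance (up to 1000 μg/mL), or both combined. Incubation was 37°C for 10 or 30 min. Supernatant histamine (nM ± SD) and chymase measured degranulation; LDH measured viability.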

Question: Which “Mast cell degranulation and histamine release” value [1] does the source give for “ARC‐EX1: delivery excipient: masked, hepatocyte‐targeted L‐melittin‐derived peptide; masking group carboxydimethyl maleic anhydride N‐acetyl galactosamine (LIGAILKVLATGLPTLISWIKNKRKQ; CDM-NAG masking groups)” here?
Answer: Its value is “major trigger”.

Question: And the “Concentration at which maximum histamine release was observed” value ([2]; 10 and 30 minutes of incubation)?
Answer: The value was no less than 10000 ng/mL.

Question: What about the “Mast cell degranulation and histamine release” value ([2]; 37°C, 10 or 30 minutes, up to 250 μg/mL ARC‐EX1 or 1000 μg/mL ARC‐520 API) of the same substance?
Answer: Its value is “major trigger; also recorded: induced mast cell degranulation and histamine release in a dose‐dependent manner”.
